Source: ChEMBL document CHEMBL2163251, “Synthesis and pharmacological evaluation of indolinone derivatives as novel ghrelin receptor antagonists” (Bioorg Med Chem, 2012)
One block for each compound: values may come before it. Activity calls are given as the source filed them. The calls are words filed in the database; no cut-off is given here.

What was measured:
[1] = biological target: T1, Growth hormone secretagogue receptor type 1 (Homo sapiens, UniProt Q92847); test: Antagonist activity at human GHSR1 expressed in CHO-CREluc cells after 4 hrs by Luciferase reporter assay; format: functional, cell-based
Procedure, shortened: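 hGHSR1a stably cloned into CHO line carrying CRE-luciferase reporter (six CRE upstream of firefly luciferase). Cells plated in MEM with 10% dialysed FBS. Stimulation medium held 0.1 µM forskolin and 3 nM human ghrelin. Luciferase read by photon counting.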

Rattus norvegicus [2] = test: Inhibition of ghrelin induced food intake in CD rat at 10 mg/kg, ip administered 30 mins prior to icv ghrelin challenge measured after 1 hr; format: functional; conditions: route intraperitoneal
Procedure, shortened: (§1)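 Adult male CD rats (200–300 g) fitted with lateral-ventricle cannulae. Dosed 10 mg/kg ip 30 min before icv rat ghrelin (10 µg/rat in 15 µl) or saline. Cumulative food intake measured hourly for 4 h, n=6–7 per group.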

[3] = Binding affinity at histamine receptor at 10 uM
Mus musculus [4] = test: Inhibition of ghrelin-induced food intake in fasted C57/BL6N mouse at 10 mg/kg, ip up to 6 hrs; format: functional, organism-based; design: dose 10 mg/kg
Procedure, shortened: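 Male C57BL/6 mice fasted overnight and dosed ip 10 mg/kg (vehicle 10 ml/kg) 1 h before refeeding. Cumulative food intake recorded after food return.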

Hepatocyte = test: Intrinsic clearance in human hepatocytes assessed per million cells at 5 uM; format: ADME, cell-based
[5] = biological target: T1, Growth hormone secretagogue receptor type 1; test: Displacement of [125I]-ghrelin from human GHSR1 expressed in CHO-CREluc cells after 1 hr by scintillation counting; format: cell-based
Procedure, shortened: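 Crude membranes from CHO-CREluc-hGHSR1a cells were homogenized in TM buffer (10 mM Tris-HCl pH 7.4, 10 mM MgCl2) and spun at 40,000g. Incubated 1 h in TM buffer with 0.25% BSA and 10% dialysed FBS, 0.25 nM [125I] human ghrelin and increasing compound concentrations. Harvested on PEI-pretreated GF/B filters and washed with cold buffer. Bound radioactivity counted by scintillation.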

Rattus norvegicus [6] = test: Inhibition of ghrelin-induced gastric emptying in CD rat at 10 mg/kg, ip; format: functional; conditions: Stomach, route intraperitoneal
Procedure, shortened: (§2)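 24 h fasted male CD rats dosed ip (vehicle 2 ml/kg), then given rat ghrelin 20 µg/kg iv. BaSO4 meal (75% w/v in 0.5% CMC, 1 ml/100 g) given by gavage. Stomach content weighed at 0 or 60 min and compared with drug-free controls killed at t=0.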

[7] = Permeability across human Caco2/TC7 cells compound transport; format: ADME, cell-based; conditions: Caco-2, read-out: permeability
P-glycoprotein = test: P-glycoprotein-mediated efflux ratio of the compound; format: ADME; conditions: not told
[8] = Binding affinity at adrenergic receptor at 10 uM
Rattus norvegicus [9] = test: Inhibition of gastric emptying in CD rat at 10 mg/kg, ip; format: functional; conditions: Stomach, route intraperitoneal
Procedure, shortened: (§3)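 24 h fasted male CD rats dosed ip (vehicle 2 ml/kg), no ghrelin. BaSO4 meal (75% w/v in 0.5% CMC, 1 ml/100 g) given by gavage. Rats killed at 0 or 60 min and stomach content weighed. Result expressed relative to the mean content of drug-free controls killed at t=0.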

[10] = Permeability across human Caco2/TC7 cells assessed as compound recovery; format: ADME, cell-based; conditions: Caco-2, read-out: permeability
[11] = Binding affinity at serotonin receptor at 10 uM
[12] = Drug metabolism in rat liver microsomes at 5 uM after 24 hrs; format: ADME, Microsome; conditions: read-out: Drug metabolism
Procedure, shortened: (§4)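 Compound at 5 µM incubated 24 h with isolated hepatic microsomal fractions from mouse, rat or human.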

[13] = Binding affinity at vasopressin receptor at 10 uM
Rattus norvegicus [14] = test: Inhibition of ghrelin induced food intake in CD rat at 10 mg/kg, ip administered 30 mins prior to icv ghrelin challenge measured after 2 hrs; format: functional; conditions: route intraperitoneal; procedure, shortened: as §1
Rattus norvegicus [15] = test: Inhibition of ghrelin induced food intake in CD rat at 10 mg/kg, ip administered 30 mins prior to icv ghrelin challenge measured after 4 hrs; format: functional; conditions: route intraperitoneal; procedure, shortened: as §1
[16] = Drug metabolism in human liver microsomes at 5 uM after 24 hrs; format: ADME, Microsome; conditions: read-out: Drug metabolism; procedure, shortened: as §4
Rattus norvegicus [17] = test: Inhibition of ghrelin induced food intake in CD rat at 10 mg/kg, ip administered 30 mins prior to icv ghrelin challenge measured after 3 hrs; format: functional; conditions: route intraperitoneal; procedure, shortened: as §1
Rattus norvegicus [18] = test: Inhibition of ghrelin-induced gastric emptying in CD rat at 3 mg/kg, ip; format: functional; conditions: Stomach, route intraperitoneal; procedure, shortened: as §2
[19] = Binding affinity at receptor at 10 uM
[20] = Drug metabolism in mouse liver microsomes at 5 uM after 24 hrs; format: ADME, Microsome; conditions: read-out: Drug metabolism; procedure, shortened: as §4
[21] = Binding affinity at dopamine receptor at 10 uM
Rattus norvegicus [22] = test: Inhibition of gastric emptying in CD rat at 3 mg/kg, ip; format: functional; conditions: Stomach, route intraperitoneal; procedure, shortened: as §3
[23] = Binding affinity at muscarinic receptor at 10 uM
[24] = Binding affinity at adenosine receptor at 10 uM
[25] = Binding affinity at cannbinoids receptor at 10 uM
[26] = Binding affinity at opioids receptor at 10 uM
Mus musculus [27] = test: Effect of glucose tolerance in fasted C57/BL6N mouse assessed as inhibition of glucose excursion at 30 mg/kg, po administered 30 mins before glucose challenge measured after 20 to 120 mins by IPGTT; format: functional
Procedure, shortened: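 Male C57/Bl6N mice fasted 16–18 h, then given 30 mg/kg or vehicle by oral gavage. Fasting glucose read from tail blood 30 min after dosing. Glucose 2 g/kg ip given 30 min later, with glucose measured at 20–120 min. […] calculated by trapezoidal method and expressed as % of vehicle AUC.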

Rattus norvegicus [28] = test: Inhibition of ghrelin-induced gastric emptying in ip dosed CD rat; format: functional, organism-based; conditions: Stomach; procedure, shortened: as §2

T1 sequence (Q92847 whole entry): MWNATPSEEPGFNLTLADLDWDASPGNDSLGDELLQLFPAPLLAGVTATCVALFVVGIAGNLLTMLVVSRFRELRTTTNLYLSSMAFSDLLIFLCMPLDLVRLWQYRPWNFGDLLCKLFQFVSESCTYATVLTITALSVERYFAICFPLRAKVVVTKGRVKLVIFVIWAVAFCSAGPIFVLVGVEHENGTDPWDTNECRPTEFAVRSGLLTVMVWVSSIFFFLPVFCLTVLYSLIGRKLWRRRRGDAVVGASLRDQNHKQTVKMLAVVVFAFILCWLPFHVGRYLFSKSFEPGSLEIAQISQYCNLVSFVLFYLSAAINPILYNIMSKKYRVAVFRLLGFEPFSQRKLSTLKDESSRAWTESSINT

Structure (SMILES): CN1CCN(CC(=O)NC2(c3ccc(Cl)cc3)C(=O)Nc3cc(Cl)c(Cl)c(Cl)c32)CC1 (racemic)
- IC50 [1]: 0.273 µM

Structure (SMILES): CN1CCN(CC(=O)NC2(c3ccc(C(C)(C)C)cc3)C(=O)Nc3cc(Cl)c(Cl)cc32)CC1 (single isomer, unassigned; (+))
- IC50 [1]: 1.47 µM

Structure (SMILES): CCN1CCN(CC(=O)NC2(c3ccc(Cl)c(Cl)c3)C(=O)Nc3cc(Cl)cc(Cl)c32)CC1 (single isomer, unassigned; (+))
- inhibition in vivo at 10 mg/kg (Rattus norvegicus [2]): 58%
- Activity [3]: inactive
- IC50 [1]: 0.007 µM
- inhibition (Mus musculus [4]): Active
- CLint (Hepatocyte): 0.097 mL/h/10⁶ cells
- Ki [5]: 0.008 µM
- inhibition in vivo at 10 mg/kg (Rattus norvegicus [6]): 62%
- Papp [7]: 0.385 ×10⁻⁶ cm/s
- efflux ratio (P-glycoprotein): 6.6
- Activity [8]: inactive
- inhibition in vivo at 10 mg/kg (Rattus norvegicus [9]): 55%
- recovery [10]: 51.8%
- Activity [11]: inactive
- metabolised at 24 h, 5 µM [12]: 45%
- Activity [13]: inactive
- inhibition in vivo at 10 mg/kg (Rattus norvegicus [14]): 60%
- inhibition in vivo at 10 mg/kg (Rattus norvegicus [15]): 53%
- metabolised at 24 h, 5 µM [16]: 41%
- inhibition in vivo at 10 mg/kg (Rattus norvegicus [17]): 61%
- inhibition in vivo at 3 mg/kg (Rattus norvegicus [18]): 55%
- Activity [19]: inactive
- metabolised at 24 h, 5 µM [20]: 44%
- Activity [21]: inactive
- inhibition in vivo at 3 mg/kg (Rattus norvegicus [22]): 68%
- Activity [23]: inactive
- Activity [24]: inactive
- Activity [25]: inactive
- Activity [26]: inactive
- inhibition in vivo at 30 mg/kg (Mus musculus [27]): 32%
- inhibition (Rattus norvegicus [28]): Dose-dependent effect

Structure (SMILES): CN1CCCN(CC(=O)NC2(c3ccc(Cl)c(Cl)c3)C(=O)Nc3cc(Cl)cc(Cl)c32)CC1 (single isomer, unassigned; (+))
- IC50 [1]: 0.064 µM

Structure (SMILES): CN(C)C1CCN(CC(=O)NC2(c3ccc(Cl)c(Cl)c3)C(=O)Nc3cc(Cl)cc(Cl)c32)CC1 (single isomer, unassigned; (+))
- IC50 [1]: 0.239 µM

Structure (SMILES): CCN1CCCC(CC(=O)NC2(c3ccc(Cl)c(Cl)c3)C(=O)Nc3cc(Cl)cc(Cl)c32)C1 (single isomer, unassigned; (+))
- IC50 [1]: 0.047 µM

Structure (SMILES): CCN1CCN(CC(=O)NC2(c3ccc(Cl)c(Cl)c3)C(=O)Nc3cc(Cl)cc(Cl)c32)CC1=O (single isomer, unassigned; (+))
- IC50 [1]: 2.78 µM

Structure (SMILES): CCN1CCC(CC(=O)NC2(c3ccc(Cl)c(Cl)c3)C(=O)Nc3cc(Cl)cc(Cl)c32)CC1 (single isomer, unassigned; (+))
- IC50 [1]: 0.001 µM
- Ki [5]: 0.003 µM
- efflux ratio (P-glycoprotein): 58

Structure (SMILES): CN1CCN(CC(=O)NC2(c3ccc(Cl)cc3)C(=O)Nc3cc(Cl)ccc32)CC1 (single isomer, unassigned; (+))
- IC50 [1]: 0.14 µM

Structure (SMILES): CN1CCN(CC(=O)NC2(c3ccc(Cl)c(Cl)c3)C(=O)Nc3cc(Cl)cc(Cl)c32)CC1 (single isomer, unassigned; (+))
- IC50 [1]: 0.024 µM

Structure (SMILES): COc1ccc(C2(NC(=O)CN3CCN(C)CC3)C(=O)Nc3cc(Cl)c(C)cc32)cc1 (single isomer, unassigned; (+))
- IC50 [1]: 0.525 µM

Structure (SMILES): CN1CCN(CC(=O)NC2(c3ccc(Cl)cc3)C(=O)Nc3cc(Cl)c(Cl)cc32)CC1 (single isomer, unassigned; (-))
- IC50 [1]: > 10 µM

Further compounds by falling IC50 [1], results first:

- IC50 [1]: 1.39 µM
Structure (SMILES): CN1CCN(CC(=O)NC2(c3ccc(Cl)cc3)C(=O)Nc3c(Cl)cc(Cl)cc32)CC1 (single isomer, unassigned; (+))

- IC50 [1]: 0.7 µM
Structure (SMILES): COc1ccc(C2(NC(=O)CN3CCN(C)CC3)C(=O)Nc3cc(Cl)c(Cl)cc32)cc1 (single isomer, unassigned; (+))

- IC50 [1]: 0.251 µM
Structure (SMILES): Cc1cc2c(cc1Cl)C(NC(=O)CN1CCN(C)CC1)(c1ccc(Cl)cc1)C(=O)N2 (single isomer, unassigned; (+))

- IC50 [1]: 0.111 µM
Structure (SMILES): CN1CCN(CC(=O)NC2(c3ccc(Cl)c(Cl)c3)C(=O)Nc3cc(Cl)ccc32)CC1 (single isomer, unassigned; (+))

- IC50 [1]: 0.072 µM
- Ki [5]: 0.044 µM
Structure (SMILES): CN1CCN(CC(=O)NC2(c3ccc(Cl)cc3)C(=O)Nc3cc(Cl)cc(Cl)c32)CC1 (single isomer, unassigned; (+))

- IC50 [1]: 0.038 µM
- Ki [5]: 0.121 µM
Structure (SMILES): C=CCN1CCN(CC(=O)NC2(c3ccc(Cl)c(Cl)c3)C(=O)Nc3cc(Cl)cc(Cl)c32)CC1 (single isomer, unassigned; (+))
